Screening data (PubChem)
Rows were chosen to be rich in hits. Some 1.9% of all compounds tested hit in one or more screens of this group.
CHRM4 agonist: CHRM4 agonism in calcium assay; P08173; CHO-K1 hM4/Gqi5, Fluo-8 calcium fluorescence; vehicle 0%, full acetylcholine response 100%; activation, % at 3 µM; 360,000 tested, 0.14% active; AID 624127;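 active means activation above the run mean over all test wells plus 3 SD, cut at about 32% in these data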;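 further: peak over basal fluorescence ratio per well then scaled between controls; 0% = DMSO wells and 100% = acetylcholine at EC100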
Target sequence (P08173 whole entry, looked up): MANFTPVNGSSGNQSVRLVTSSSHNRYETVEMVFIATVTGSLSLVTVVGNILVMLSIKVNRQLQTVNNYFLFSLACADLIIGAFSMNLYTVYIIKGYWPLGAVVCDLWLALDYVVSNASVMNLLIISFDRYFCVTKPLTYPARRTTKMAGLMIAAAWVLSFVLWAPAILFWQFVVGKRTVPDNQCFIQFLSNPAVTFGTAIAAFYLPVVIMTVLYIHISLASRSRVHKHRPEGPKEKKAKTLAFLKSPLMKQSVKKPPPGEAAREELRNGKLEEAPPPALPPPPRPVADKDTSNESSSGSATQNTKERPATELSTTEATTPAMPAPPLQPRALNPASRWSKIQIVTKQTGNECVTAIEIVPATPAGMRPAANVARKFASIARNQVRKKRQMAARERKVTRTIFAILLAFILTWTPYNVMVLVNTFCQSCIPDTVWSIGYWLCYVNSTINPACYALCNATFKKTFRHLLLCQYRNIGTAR
CHRM4 antagonist: blocks acetylcholine activation of human M4 receptor. P08173. CHO-hM4 cells, ACh EC80, Fluo-8 calcium fluorescence. inhibition, % at 3 µM. 360,000 tested, 0.73% active. AID 624125;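 active means inhibition above its plate's cutoff, the mean inhibition of sample wells plus 3 SD, cut at about 27% in these data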;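 further: 0% = acetylcholine EC80 with DMSO and 100% = DMSO without agonist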
M5 antag: blocks acetylcholine activation of human M5 receptor | inhibition, % at 3 µM | CHO-hM5 cells, Fluo-8 calcium fluorescence, ACh EC80 | 360,000 tested, 0.59% active | AID 624040 | P08912;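 active means inhibition above a per-plate cutoff, the mean of that plate's test compounds plus 3 SD, cut at about 27% in these data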;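 further: 0% = acetylcholine EC80 with DMSO and 100% = DMSO without agonist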
CHRM5 PAM: CHRM5 positive allosteric modulation; P08912; CHO-K1 hM5, Fluo-8 calcium, ACh EC20 PAM; 0% = ACh EC20, 100% = ACh EC100; activation, % at 3 µM; 360,000 tested, 0.3% active; AID 624038;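 active means activation above the run cutoff, the mean activation of all test compounds plus 3 SD, cut at about 18% in these data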
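system = human M5 receptor in CHO-K1 cells | reagent = EC20 acetylcholine as agonist stimulus | compound dosing = single-point, 3 µM nominal | incubation = Fluo-8 loading 80 min at 37 °C plus 30 min room temperature | detection = Fluo-8 calcium dye fluorescence, kinetic read | benchmarks = low control EC20 acetylcholine (0%), high control EC100 acetylcholine (100%)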
CHRM4 PAM: potentiates acetylcholine response at human M4 receptor. AID 624126. P08173. 360,000 tested, 0.4% active. activation, % at 3 µM. CHO-K1 hM4/Gqi5, Fluo-8 calcium fluorescence, ACh EC20; 0% = ACh EC20, 100% = maximal ACh;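 active means activation above its plate's cutoff, the mean activation of sample wells plus 3 SD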
M5 ag: agonists of human muscarinic M5 receptor (CHRM5); AID 624037; 360,000 tested, 0.19% active; CHO-K1 hM5 cells, Fluo-8 calcium fluorescence; 0% DMSO wells, 100% maximal acetylcholine response; activation, % at 3 µM;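 active means activation above the run's mean over test compounds plus 3 SD, cut at about 23% in these data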;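 further: signal is peak over basal fluorescence ratio across the kinetic read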
* hit, by the source's call.

`CCCc1cc2c(=O)c(-c3nc4ccccc4s3)c(COCC(=O)O)oc2cc1O` gave CHRM4 agonist 0, CHRM4 antagonist 3, M5 antag -2, CHRM5 PAM -2, CHRM4 PAM -1 and M5 ag 0.
`CC(/C=N/NC(=O)Cn1nccc1C)=C\c1ccc(C(C)C)cc1` gave CHRM4 agonist -1, CHRM4 antagonist 30*, M5 antag -3, CHRM5 PAM 1, CHRM4 PAM -6 and M5 ag -3.
Cc1nn(CC(=O)N2CCc3ccccc3C2)c(C)c1Cl was read as CHRM4 agonist -1, CHRM4 antagonist -8, M5 antag -11, CHRM5 PAM 21*, CHRM4 PAM 1 and M5 ag -5.
`N#Cc1ccccc1OCC(=O)OCCCOC(=O)COc1ccccc1C#N` gave CHRM4 agonist 8, CHRM4 antagonist -10, M5 antag 27*, CHRM5 PAM -11, CHRM4 PAM -8 and M5 ag -4.
For COc1ccc(OCc2nn3c(-c4cccc(OC)c4)nnc3s2)cc1 the results were CHRM4 agonist 2, CHRM4 antagonist -13, M5 antag -5, CHRM5 PAM 4, CHRM4 PAM 21* and M5 ag -2.
Cc1cccc(NC(=O)CCN2CCCC(C)C2)c1 (stereo not drawn) was read as CHRM4 agonist 0, CHRM4 antagonist 10, M5 antag 6, CHRM5 PAM 9, CHRM4 PAM -1 and M5 ag -7.
O=C(NCC1CCCO1)c1ccc(-c2ccccc2Cl)o1 (stereo not drawn) was read as CHRM4 agonist 3, CHRM4 antagonist 5, M5 antag 2, CHRM5 PAM 5, CHRM4 PAM -1 and M5 ag 4.
CC(=O)c1c(O)cc(C)n(-c2ccc(F)cc2)c1=O was read as CHRM4 agonist 0, CHRM4 antagonist 9, M5 antag 2, CHRM5 PAM 3, CHRM4 PAM -2 and M5 ag -2.
For Cc1cc(C)c(C(=O)N2CCCC(N3CCN(c4ccc(F)cc4)CC3)C2)o1 (stereo not drawn) the results were CHRM4 agonist 3, CHRM4 antagonist 3, M5 antag -3, CHRM5 PAM 6, CHRM4 PAM 4 and M5 ag -5.
COc1ccc(NC(=O)CN(C)C(=O)c2cccc(S(=O)(=O)N3CCN(c4ccc(F)cc4)CC3)c2)cc1 was read as CHRM4 agonist 16, CHRM4 antagonist 15, M5 antag 30*, CHRM5 PAM -22, CHRM4 PAM 0 and M5 ag 2.
COc1cc(SC)ccc1C(=O)NCCc1c[nH]c2ccccc12 was read as CHRM4 agonist 7, CHRM4 antagonist 4, M5 antag 6, CHRM5 PAM -4, CHRM4 PAM -8 and M5 ag -2.
`COc1ccc(S(=O)(=O)N2CC3CCCN3c3ccc(C(F)(F)F)cc32)cc1` (stereo not drawn) gave CHRM4 agonist 0, CHRM4 antagonist 30*, M5 antag 1, CHRM5 PAM -6, CHRM4 PAM -15 and M5 ag -2.
`CN1CCN(CC(=O)N2c3ccccc3Sc3ccccc32)CC1` gave CHRM4 agonist 1, CHRM4 antagonist 67*, M5 antag 64*, CHRM5 PAM -18, CHRM4 PAM -15 and M5 ag -6.
`CC(C)C(=O)N1CCC1(C)C(=O)Nc1cc(-c2ccccc2)nn1C` (stereo not drawn) gave CHRM4 agonist 1, CHRM4 antagonist -6, M5 antag 2, CHRM5 PAM -3, CHRM4 PAM 6 and M5 ag 1.
For O=C(Nc1ccccc1)Nc1ccc2ccccc2c1 the results were CHRM4 agonist 16, CHRM4 antagonist 2, M5 antag 33*, CHRM5 PAM -33, CHRM4 PAM -21 and M5 ag 3.
Screening Cc1ccccc1OCCC(=O)OCC(=O)c1c(N)n(CC(C)C)c(=O)n(C)c1=O returned CHRM4 agonist 23, CHRM4 antagonist 17, M5 antag 34*, CHRM5 PAM -14, CHRM4 PAM -15 and M5 ag 5.
`CC(=O)c1ccc(S(=O)(=O)N2CCC3(CC2)CC(=O)c2ccccc2O3)cc1` gave CHRM4 agonist 3, CHRM4 antagonist 2, M5 antag 15, CHRM5 PAM -12, CHRM4 PAM -7 and M5 ag -2.
`COc1cccc(NC(=O)C2(C)CCCN2C(=O)C(C)C)c1OC` (stereo not drawn) gave CHRM4 agonist 1, CHRM4 antagonist -2, M5 antag -2, CHRM5 PAM 0, CHRM4 PAM -2 and M5 ag 0.
For CCCOc1ccc(F)cc1-c1cc(C(=O)Nc2ccc(OC)cc2C)[nH]n1 the results were CHRM4 agonist 1, CHRM4 antagonist -1, M5 antag 3, CHRM5 PAM 2, CHRM4 PAM -1 and M5 ag -1.
CCc1ccc([C@@H]2C[C@H]3[C@@H](CN2S(=O)(=O)c2ccc(C)cc2)C(=O)C[C@@H](c2ccc(C)cc2)N3S(=O)(=O)c2ccc(C)cc2)cc1 was read as CHRM4 agonist 0, CHRM4 antagonist -17, M5 antag 1, CHRM5 PAM -7, CHRM4 PAM 3 and M5 ag 1.
Screening CSC1=NSC2=NC(=O)/C(=C/c3coc4ccccc4c3=O)C(=N)N12 returned CHRM4 agonist 33*, CHRM4 antagonist 18, M5 antag 41*, CHRM5 PAM -19, CHRM4 PAM -12 and M5 ag 45*.
For COc1ccccc1-n1cnc2cc(NCc3ccccn3)ccc21 the results were CHRM4 agonist 0, CHRM4 antagonist 42*, M5 antag 20, CHRM5 PAM -19, CHRM4 PAM -15 and M5 ag -5.
`COc1ccc(C(C)=O)cc1Cn1c(C)c(C(=O)NCc2ccc3c(c2)OCO3)sc1=O` gave CHRM4 agonist 1, CHRM4 antagonist -4, M5 antag -3, CHRM5 PAM 1, CHRM4 PAM 2 and M5 ag 1.
For CC1(C)CC2(CC(c3ccccc3F)c3ccc(O)c(O)c3O2)NC(=S)N1 (stereo not drawn) the results were CHRM4 agonist 2, CHRM4 antagonist 4, M5 antag 8, CHRM5 PAM 3, CHRM4 PAM 4 and M5 ag -5.
Screening C[C@H](CO)N1C[C@H](C)[C@@H](CN(C)Cc2ccccc2C(=O)O)OCc2cnnn2CCCC1=O returned CHRM4 agonist 2, CHRM4 antagonist 5, M5 antag 1, CHRM5 PAM 5, CHRM4 PAM -3 and M5 ag 0.
